Experimental data as given in ChEMBL document CHEMBL2034874, “5-acetyl-2-arylbenzimidazoles as antiviral agents. Part 4” (Eur J Med Chem, 2012).

What was measured:
[1] = Cytotoxicity against MDBK cells after 48 to 96 hrs by MTT assay; assay type: cell-based, Bos taurus; conditions: cattle
Procedure, shortened: (§1)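 Mock-infected MDBK (6×10^5 cells/mL, MEM-E with 10% horse serum) or BHK (1×10^6 cells/mL, MEM-E with 10% FBS) cells incubated with serial compound dilutions at 37 °C and 5% CO2. Viability measured by MTT after 48–96 h. CC50 by linear regression against untreated controls.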

[2] = Antiviral activity against BVDV1 NADL ATCC VR-534 infected in MDBK cells assessed as inhibition of virus-induced cytopathogenicity after 3 to 4 days by MTT assay; assay type: functional, cell-based, Bovine viral diarrhea virus 1-NADL; conditions: Bovine viral diarrhea virus isolates and strains, ATCC VR-534, MDBK
Procedure, shortened: (§2)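 BHK (5×10^4/well) or MDBK (3×10^4/well) cells grown to confluent monolayers overnight, infected at m.o.i. 0.01 in maintenance MEM-Earl with 0.5% inactivated FBS. Serially diluted compounds added after 1 h. Viability read by MTT after 3–4 days at 37 °C. Values are expressed as % of untreated controls, and EC50 is derived by linear regression. Duplicate samples.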

[3] = Cytotoxicity against BHK21 cells by MTT assay; assay type: cell-based, Mesocricetus auratus; conditions: hamster, BHK-21 cells; procedure, shortened: as §1
Yellow fever virus = assay: Antiviral activity against Yellow fever virus 17D infected in BHK21 cells assessed as inhibition of virus-induced cytopathogenicity after 3 to 4 days by MTT assay; assay type: functional, cell-based; conditions: BHK-21
[4] = test system: Mammalian orthoreovirus 1; assay: Antiviral activity against Reovirus 1 3651 ATCC VR-214 infected in BHK21 cells assessed as inhibition of virus-induced cytopathogenicity after 3 to 4 days by MTT assay; assay type: functional, organism-based; conditions: Mammalian orthoreovirus 1, 3651 ATCC VR-214, BHK-21; procedure, shortened: as §2
[5] = Cytotoxicity against african green monkey Vero 76 cells after 48 to 96 hrs by MTT assay; assay type: cell-based; conditions: chlorocebus sabaeus
Coxsackievirus B5 = assay: Antiviral activity against Coxsackie virus type B5 Ohio-1 ATCC VR-29 infected in african green monkey Vero-76 cells assessed as reduction in viral plaque after 3 days by crystal violet staining; assay type: functional, organism-based; conditions: Enterovirus B, Ohio-1 ATCC VR-29, Vero 76, 72 h
Procedure, shortened: (§3)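 Vero-76 monolayers (2×10^5 cells/well) infected for 2 h at 50–100 PFU/well. Unadsorbed virus removed. D-MEM with 1% inactivated FBS, 0.75% methylcellulose and serial compound dilutions added. Incubation at 37 °C for 3 days (CVB-5, HSV-1) or 5 days (RSV). Fixed and stained with 50% ethanol/0.8% crystal violet, then plaques counted. EC50 by linear regression versus untreated controls.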

Poliovirus 1 = assay: Antiviral activity against Polio virus type 1 strain sabin ATCC VR-1562 infected in african green monkey Vero-76 cells assessed as reduction in viral plaque after 2 days by crystal violet staining; assay type: functional, cell-based, Human poliovirus 1 strain Sabin; conditions: Enterovirus C, ATCC VR-1562, Vero 76, 48 h
Vaccinia virus = assay: Antiviral activity against Vaccinia virus Elstree-Lister ATCC VR-1549 infected in african green monkey Vero-76 cells assessed as reduction in viral plaque after 3 days by crystal violet staining; assay type: functional, organism-based; conditions: Orthopoxvirus vaccinia, Elstree-Lister ATCC VR-1549, Vero 76, 72 h
[6] = Antiviral activity against Human respiratory syncytial virus A2 ATCC VR-1540 infected in african green monkey Vero-76 cells assessed as reduction in viral plaque after 5 days by crystal violet staining; assay type: functional, cell-based; conditions: ATCC VR-1540, Vero 76, 120 h; procedure, shortened: as §3
[7] = test system: Vesicular stomatitis Indiana virus; assay: Antiviral activity against Vesicular stomatitis virus indiana ATCC VR-1540 infected in african green monkey Vero-76 cells assessed as reduction in viral plaque after 2 days by crystal violet staining; assay type: functional, organism-based; conditions: ATCC VR-1540, Vero 76, 48 h
Human alphaherpesvirus 1 = assay: Antiviral activity against Herpes simplex virus type 1 KOS ATCC VR-1493 infected in african green monkey Vero-76 cells assessed as reduction in viral plaque after 3 days by crystal violet staining; assay type: functional, organism-based; conditions: Human alphaherpesvirus 1, KOS ATCC VR1493, Vero 76, 72 h; procedure, shortened: as §3

Row | Compound | CC50 [1] [µM] | EC50 [2] [µM] | CC50 [3] [µM] | EC50 (Yellow fever virus) [µM] | EC50 [4] [µM] | CC50 [5] [µM] | EC50 (Coxsackievirus B5) [µM] | EC50 (Poliovirus 1) [µM] | EC50 [6] [µM] | also measured
1 | C/C(=N\NC(N)=O)c1ccc2c(c1)nc(-c1ccoc1)n2C1CCCCC1 | > 100 | 100 |  |  |  |  |  |  |  | 
2 | C[C@@]1(O)[C@H](O)[C@@H](CO)O[C@H]1n1cnc2c(=O)[nH]c(N)nc21 [2'-B-METHYL-GUANOSINE] | > 10 | 1.1 | > 10 |  |  |  |  |  |  | 
3 | COc1ccc(-c2nc3cc(/C(C)=N/O)ccc3[nH]2)cc1 | 44 | > 44 | 44 | > 44 | > 100 | > 100 | > 100 | > 100 |  | EC50 (Vaccinia virus): > 100 µM
4 | CC(=O)c1ccc2[nH]c(/C=C/c3ccc([N+](=O)[O-])cc3)nc2c1 |  | 1.7 |  |  |  |  |  |  |  | 
5 | Cc1cc2nc(-c3cccc4ccccc34)[nH]c2cc1C |  |  |  | 6 |  |  |  |  |  | 
6 | C[C@@]1(O)[C@H](O)[C@@H](CO)O[C@H]1n1ccc(N)nc1=O |  |  | > 100 |  | 16 |  |  |  |  | 
7 | COc1ccc(-c2nc3cc(/C(C)=N/NC(N)=O)ccc3n2C2CCCCC2)cc1 | 54 | > 54 |  |  |  |  |  |  |  | 
8 | C/C(=N\NC(N)=O)c1ccc2c(c1)nc(-c1ccc(Cl)cc1)n2C1CCCCC1 | > 100 | > 100 | > 100 | > 100 | > 100 | > 100 | > 100 | > 100 | > 100 | EC50 [7]: > 100 µM; EC50 (Vaccinia virus): > 100 µM; EC50 (Human alphaherpesvirus 1): > 100 µM
9 | C#C[C@@]1(O)[C@H](O)[C@@H](CO)O[C@H]1n1ccc(N)nc1=O [2'-ETHYNYL-D-CYTIDINE] |  |  |  |  |  | > 100 | 27 | 23 |  | 
10 | Clc1ccc2c(c1)nc(Cn1nc3ccccc3n1)n2C[C@H]1CCCN2CCCCC12 (some centres not stated) |  |  |  |  |  |  |  |  | 0.03 | 
11 | CC(=O)c1ccc2[nH]c(-c3ccccc3)nc2c1 | > 100 | 100 | > 100 | > 100 | > 100 | > 100 | > 100 | > 100 | > 100 | EC50 [7]: > 100 µM; EC50 (Vaccinia virus): > 100 µM; EC50 (Human alphaherpesvirus 1): > 100 µM
12 | O=c1cnn([C@@H]2O[C@H](CO)[C@@H](O)[C@H]2O)c(=O)[nH]1 [6-AZAURIDINE] |  |  |  |  |  | ≥ 12.5 |  |  | 1.2 | 
13 | Nc1ccc(-c2nc3cc(Cl)c(Cl)cc3[nH]2)c2ccccc12 |  |  |  | 16 |  |  |  |  |  | 
14 | C/C(=N\NC(N)=O)c1ccc2[nH]c(-c3ccc(Cl)cc3)nc2c1 | > 100 | > 100 | > 100 | > 100 | > 100 | > 100 | > 100 | > 100 | > 100 | EC50 [7]: > 100 µM; EC50 (Vaccinia virus): > 100 µM; EC50 (Human alphaherpesvirus 1): > 100 µM
15 | C/C(=N\O)c1ccc2[nH]c(-c3ccc(C(F)(F)F)cc3)nc2c1 | 55 | > 55 |  |  |  |  |  |  |  | 
16 | COc1ccc(-c2nc3cc(/C(C)=N/NC(N)=O)ccc3[nH]2)cc1 | 25 | 11 |  |  |  |  |  |  |  | 
